How the values were obtained:
Leishmania donovani [1] = test: Antiparasitic activity against Leishmania donovani for % inhibition at 30 uM concentration T/100 means the compound was toxic to macrophages but more toxic to parasites that is none present, 100% inhibition; format: functional, organism-based
Outline: (§1)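 L. donovani MHOM/ET/67/L82 amastigotes from golden hamster spleen infect CD1 mouse peritoneal macrophages at 10:1 in RPMI 1640 + 10% hiFCS, 37 °C, 5% CO2. Compound exposure is a 3-fold dilution series from 30 μM, quadruplicate cultures, 5 days, with medium + drug replaced once. Cells are methanol-fixed and Giemsa-stained, and the proportion of infected cells is compared with untreated cultures. ED50 is derived by linear regression.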

Leishmania donovani [2] = test: Compound was tested for antiparasitic activity caused against Leishmania donovani for percentage inhibition at 3 uM concentration; format: functional, organism-based; outline: as §1
Leishmania donovani [3] = test: Antiparasitic activity against Leishmania donovani for % inhibition at 10 uM concentration T/100 means the compound was toxic to macrophages but more toxic to parasites that is none present, 100% inhibition; format: functional, organism-based; outline: as §1
Trypanosoma brucei [4] = test: Antiparasitic activity against Trypanosoma brucei, percentage inhibition at 10 uM concentration; format: functional, organism-based
Outline: (§2)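 T. brucei S427 bloodstream trypomastigotes are grown in HMI-18 + 20% hiFCS at 37 °C, 5% CO2. Compound exposure is a 3-fold dilution series from 30 μM, triplicate cultures, 72 h. Read-out is an MTT-based cytotoxicity assay, or Coulter counting of cells/mL in the dose-range screen. ED50 is derived by linear regression of dose-response.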

Trypanosoma brucei [5] = test: Antiparasitic activity against Trypanosoma brucei, percentage inhibition at 30 uM concentration; format: functional, organism-based; outline: as §2
Trypanosoma brucei [6] = test: Antiparasitic activity caused against Trypanosoma brucei for percentage inhibition at 3 uM concentration; format: functional, organism-based; outline: as §2
Trypanosoma brucei [7] = test: Compound was tested for antiparasitic activity caused against Trypanosoma brucei for percentage inhibition at 1 uM concentration; format: functional, organism-based; outline: as §2
Trypanosoma cruzi [8] = test: Antiparasitic activity against Trypanosoma cruzi for % inhibition at 10 uM concentration T/+ means the compound was toxic to macrophages but parasites still present; format: functional, organism-based
Outline: (§3)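 T. cruzi Y strain (MHOM/BR/00/Y) trypomastigotes from MDCK cells infect CD1 mouse peritoneal macrophages at 5:1 in RPMI 1640 + 10% hiFCS, 37 °C, 5% CO2. Compound exposure is a 3-fold dilution series from 30 μM, quadruplicate, 3 days. Read-out is the proportion of infected cells after methanol fixation and Giemsa staining, versus untreated cultures. ED50 is derived by linear regression.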

Trypanosoma cruzi [9] = test: Antiparasitic activity against Trypanosoma cruzi for % inhibition at 30 uM concentration T/+ means the compound was toxic to macrophages but parasites still present; format: functional, organism-based; outline: as §3
Trypanosoma cruzi [10] = test: Antiparasitic activity against Trypanosoma cruzi for % inhibition at 3 uM concentration T/+ means the compound was toxic to macrophages but parasites still present; format: functional, organism-based; outline: as §3
Trypanosoma cruzi [11] = test: Compound was tested for antiparasitic activity caused against Trypanosoma cruzi for effective dose for 50% activity

(2,2':6',2''-terpyridine)platinum (II) complex
inhibition (Leishmania donovani [1]): Total inhibition
inhibition (Leishmania donovani [2]): 99.8%
inhibition (Leishmania donovani [3]): Total inhibition
inhibition (Trypanosoma brucei [4]): 100%
inhibition (Trypanosoma brucei [5]): 100%
inhibition (Trypanosoma brucei [6]): 100%
inhibition (Trypanosoma brucei [7]): 100%
inhibition (Trypanosoma cruzi [8]): toxic to macrophages but parasites still present
inhibition (Trypanosoma cruzi [9]): toxic to macrophages but parasites still present
inhibition (Trypanosoma cruzi [10]): toxic to macrophages but parasites still present
ED50 (Trypanosoma cruzi [11]): 4 µM

From ChEMBL document CHEMBL1132618, “Cytotoxicity of (2,2':6',2''-terpyridine)platinum(II) complexes to Leishmania donovani, Trypanosoma cruzi, and Trypanosoma brucei” (J Med Chem, 1999)
